Measurements pooled from the literature.
Each line is one published result; the experiments were not run side by side.

Structure (SMILES)	assay	test system	setting	endpoint	value
CC(C)(C)c1ccc(O)c(CN(Cc2cc(C(C)(C)C)ccc2O)C2CCC(NC(N)=O)CC2)c1 (centres unmarked)		male C57BL/6 mouse, plasma	intraperitoneal, 25 mg/kg, single dose	clearance	1.6 L/h/kg
COc1ccc(C(O)COc2ccc(-c3csc(-c4ccc(OCC(O)c5ccc(OC)c(OC)c5)cc4)n3)cc2)cc1OC (centres unmarked)		C57BL/6 mouse, plasma	intravenous, 3 mg/kg	C0	5.28 µg/mL
O=C(NCCN1CCCC1)c1cc(-c2ccc(CN3CCOCC3)cc2)nc2ccc(F)cc12		male beagle dog, blood	oral, 3 mg/kg	Cmax	0.027 µg/mL
CC(C)Oc1c(NC(=O)c2ccc(NC(=O)[C@H](CC(N)=O)NC(=O)c3ccc(NC(=O)c4ccc(C#N)cc4)cc3)cc2)ccc(C(=O)Nc2ccc(C(=O)O)cc2)c1O		male CD-1 mouse, plasma	intravenous, 5 mg/kg, single dose	C0	2.94 µg/mL
C=CC(=O)N1CC2CC(n3nc(-c4ccc(C(=O)Nc5ccccn5)cc4)c4c(N)ncnc43)CC2C1 (centres unmarked)		male Wistar rat, plasma	oral, 30 mg/kg	Tmax	2 h
CCn1c(=O)c(-c2cc(NC(=O)Nc3ccccc3)c(F)cc2Br)cc2cnc(NC)cc21		beagle dog, plasma	oral, 5 mg/kg, single dose	CL/F	1.26 L/h/kg
Cc1nn2c(-c3c(C)nn(C)c3-c3ccc(C(F)(F)F)cc3)nc(CO)c2c(=O)[nH]1		male beagle dog, plasma	intravenous, 1 mg/kg	clearance	0.078 L/h/kg
CCc1cc(OC)c2nccc(N3CCc4c(cc(Cn5ccnc5)cc4-c4cn(C)nc4C(F)(F)F)C3=O)c2c1		male CD-1 mouse, plasma	intravenous, 3 mg/kg	C0	4.31 µg/mL
COc1ccnc(CNC(=O)c2cn(Cc3ccc(Cn4ccccc4=O)cc3)nc2C(F)(F)F)c1F		male beagle dog, plasma	oral, 1 mg/kg	Cmax	0.2 µg/mL
COc1cc2c3c(n(CCCN4CCOCC4)c(=O)c2cc1OC)-c1cc2c(cc1C3=O)OCO2		male beagle dog, plasma	intravenous, 100 mg/m², infusion	Cmax	0.461 µg/mL
CC[C@H](C)[C@@H]1NC(=O)[C@@](C)(NC(=O)[C@H](CCCNC(=N)N)NC(=O)[C@H](CC(C)C)NC(=O)[C@@H](NC(=O)[C@H](CCC(N)=O)NC(=O)[C@H](CC(C)C)NC(C)=O)[C@@H](C)O)CCCC=CCCC[C@@](C)(C(=O)N[C@@H](CC(C)C)C(=O)N[C@@H](Cc2ccc3ccccc3c2)C(N)=O)NC(=O)[C@H](CCCNC(=N)N)NC(=O)[C@H](CCC(N)=O)NC1=O		male BALB/c mouse, plasma	intravenous, 10 mg/kg	clearance	0.0428 L/h/kg
Oc1c(-n2ccnn2)cnn1-c1cc(N2CCOCC2)ncn1		female dog, blood	intravenous, 3 mg/kg	clearance	1.1 L/h/kg
CCc1cc(C(=O)NC)c2nccc(N3CCc4c(cc(Cn5ccnc5)cc4-c4cn(C)nc4C(F)(F)F)C3=O)c2c1		male CD-1 mouse, plasma	intravenous, 3 mg/kg	C0	7.56 µg/mL
C[C@@H]1[C@H](O)[C@@H](C)/C=C/C=C/C=C/C=C/C=C/C=C/C=C/[C@H](O[C@@H]2O[C@H](C)[C@@H](O)[C@H](N)[C@@H]2O)C[C@@H]2O[C@](O)(C[C@@H](O)C[C@@H](O)[C@H](O)CC[C@@H](O)C[C@@H](O)CC(=O)O[C@H]1C)C[C@H](O)[C@H]2C(=O)O	haemolysis	rabbit	64 µg/mL, 1 h	haemolysis	100%
CC[C@@H]1CN(C(=O)NCC(F)(F)F)C[C@@H]1c1cnc2cnc3[nH]ccc3n12		beagle dog, plasma	oral, 1 mg/kg, single dose	Cmax	0.0894 µg/mL
COCc1nn(Cc2ccc(Cn3ccccc3=O)cc2)cc1C(=O)NCc1nccc(OC)c1F		male beagle dog, plasma	oral, 1 mg/kg	Cmax	0.284 µg/mL
COc1cc(OC)c2nccc(N3CCc4c(cc(Cn5ccnc5)cc4-c4cn(C)nc4C(F)(F)F)C3=O)c2c1		male CD-1 mouse, plasma	intravenous, 3 mg/kg	C0	1.59 µg/mL
